Measurements as given in ChEMBL document CHEMBL1806352, “Discovery of imidazo[1,2-b]pyridazines as IKKβ inhibitors. Part 3: exploration of effective compounds in arthritis models” (Bioorg Med Chem Lett, 2011).

What was measured:
[1] = Octanol-phosphate buffered saline distribution coefficient, log D of the compound at pH 7.4; assay type: physicochemical
Outline: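 PBS pH 7.4 and 1-octanol were mutually pre-saturated for over 12 h. Compound (200 µM) was dissolved in one phase, an equal volume of the other phase was added, and the mixture was shaken 30 min at room temperature. Both phases were assayed by HPLC or LC/MS. Log D7.4 was calculated as log of the octanol/PBS peak area ratio.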

[2] = Permeability of the compound at pH 7.4 by PAMPA method; assay type: ADME; conditions: read-out: permeability
Outline: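 PAMPA was run with the donor filter coated with a phospholipid solution and the acceptor plate filled with acceptor buffer pH 7.4. Plates were incubated 4 h at 25 °C. Compound in both plates was quantified spectrometrically, and effective permeability Pe7.4 was calculated.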

[3] = Apparent permeability across MDCK cells at 10 uM after 1 hr by LC/MS/MS analysis; assay type: ADME, cell-based, Canis lupus familiaris; conditions: dog
Outline: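 MDCK cells were grown 6 days on transwells to form monolayers. Compound (10 µM in transport buffer, pH 6.0) was added apically. The basolateral side held buffer at pH 7.4 with 4% BSA, and metoprolol served as positive control. After 1 h at 37 °C, basolateral concentration was measured by LC/MS/MS. Papp was calculated from flux over 3600 s across a 0.33 cm² filter.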

[4] = Plasma concentration in BALB/c mouse at 30 mg/kg, po after 90 mins; assay type: ADME, organism-based; parameters: dose 30 mg/kg, route oral
[5] = Mean residence time in Wister-Lewis rat at 30 mg/kg, po; assay type: ADME, organism-based; parameters: dose 30 mg/kg, route oral; conditions: in vivo
Outline: (§1)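 Fed female Wistar–Lewis rats (7–8 weeks old, n = 3) were given 30 mg/kg orally as a suspension in 0.5% (w/v) methyl cellulose. Blood samples (0.3 ml) were taken at 0.5, 1, 2, 4, 8 and 24 h. Plasma levels were measured by LC/MS/MS and analysed non-compartmentally.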

[6] = Oral steady-state volume of distribution in Wister-Lewis rat at 30 mg/kg, po; assay type: ADME, organism-based; parameters: dose 30 mg/kg, route oral; conditions: in vivo, read-out: Vss/F; outline: as §1
[7] = Tmax in BALB/c mouse at 30 mg/kg, po; assay type: ADME, organism-based; parameters: dose 30 mg/kg, route oral; conditions: in vivo
Outline: (§2)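 Fed female BALB/c mice (7 weeks old, n = 3) received a single oral dose of 30 mg/kg suspended in 0.5% (w/v) methyl cellulose. Blood was drawn at 0.5, 1, 2, 4, 8 and 24 h, and plasma was stored at −20 °C. Drug was quantified by LC/MS/MS, and parameters were derived by non-compartmental analysis.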

[8] = Cmax in BALB/c mouse at 30 mg/kg, po; assay type: ADME, organism-based; parameters: dose 30 mg/kg, route oral; conditions: in vivo; outline: as §2
[9] = Tmax in Wister-Lewis rat at 30 mg/kg, po; assay type: ADME, organism-based; parameters: dose 30 mg/kg, route oral; conditions: in vivo; outline: as §1
[10] = AUC (0 to 24 hrs) in BALB/c mouse at 30 mg/kg, po; assay type: ADME, organism-based; parameters: time < 24 hr, dose 30 mg/kg, route oral; conditions: plasma; outline: as §2
[11] = Mean residence time in BALB/c mouse at 30 mg/kg, po; assay type: ADME, organism-based; parameters: dose 30 mg/kg, route oral; conditions: in vivo; outline: as §2
[12] = Oral steady-state volume of distribution in BALB/c mouse at 30 mg/kg, po; assay type: ADME, organism-based; parameters: dose 30 mg/kg, route oral; conditions: in vivo, read-out: Vss/F; outline: as §2
[13] = Cmax in Wister-Lewis rat at 30 mg/kg, po; assay type: ADME, organism-based; parameters: dose 30 mg/kg, route oral; conditions: in vivo; outline: as §1
[14] = AUC (0 to 24 hrs) in Wister-Lewis rat at 30 mg/kg, po; assay type: ADME, organism-based; parameters: time < 24 hr, dose 30 mg/kg, route oral; conditions: plasma; outline: as §1

Row | Compound | logD [1] | Papp [2] [×10⁻⁶ cm/s] | concentration at […] [4] [ng/mL] | other results
1 | O=C(NC[C@@H]1CCCN1)c1ccc(-c2cnc3ccc(NCC4CC4)nn23)cc1 | 1.8 | 0.84 |  | 
2 | CN(C)CCNC(=O)c1ccc(-c2cnc3ccc(NCC4CC4)nn23)cc1 | 2.5 |  |  | Papp at 1 h, 10 µM [3]: 2.1 ×10⁻⁶ cm/s
3 | CCCN(C[C@@H]1C[C@@H](F)CN1)C(=O)c1ccc(-c2cnc3ccc(NCC4CC4)nn23)cc1 | 3.4 |  |  | 
4 | O=C(c1ccc(-c2cnc3ccc(NCC4CC4)nn23)cc1)N(Cc1ccc(Cl)cc1)C[C@@H]1C[C@@H](F)CN1 | 5 |  |  | 
5 | O=C(NCCN1CCCC1)c1ccc(-c2cnc3ccc(NCC4CC4)nn23)cc1 | 2.6 | > 50 | 440 | Papp at 1 h, 10 µM [3]: 2.3 ×10⁻⁶ cm/s
6 | CN(C)CCNC(=O)c1ccc(-c2cnc3ccc(NCC4CC4)nn23)cc1F | 2.7 | > 50 | 110 | Papp at 1 h, 10 µM [3]: 6.2 ×10⁻⁶ cm/s
7 | O=C(NCCN1CCCC1)c1ccc(-c2cnc3ccc(NCC4CC4)nn23)cc1F | 2.8 | > 50 | 290 | Papp at 1 h, 10 µM [3]: 5.6 ×10⁻⁶ cm/s
8 | O=C(NC[C@@H]1CCCN1)c1ccc(-c2cnc3ccc(NCC4CC4)nn23)cc1F | 1.8 | 19 | 140 | 
9 | O=C(NC[C@@H]1C[C@@H](F)CN1)c1ccc(-c2cnc3ccc(NCC4CC4)nn23)cc1F | 3.1 | > 50 | 380 | MRT [5]: 4.9 h; Vd/F [6]: 6.5 L/kg; Tmax [7]: 1 h; Cmax [8]: 260 ng/mL; Papp at 1 h, 10 µM [3]: 4.2 ×10⁻⁶ cm/s; Tmax [9]: 4 h; AUC(0-t) at 24 h [10]: 888 ng·h/mL; MRT [11]: 2.3 h; Vd/F [12]: 78 L/kg; Cmax [13]: 4100 ng/mL; AUC(0-t) at 24 h [14]: 23100 ng·h/mL
10 | O=C(NC[C@@H]1CCCN1)c1ccc(-c2cnc3ccc(NCC4CC4)nn23)cc1Cl | 2.2 | 14 |  | 
11 | CN(C)CCNC(=O)c1ccc(-c2cnc3ccc(NCC4CC4)nn23)nc1 | 2 | 14 |  | 
12 | O=C(NCCN1CCCC1)c1ccc(-c2cnc3ccc(NCC4CC4)nn23)nc1 | 2 | 11 |  | 
13 | CCCNc1ccc2ncc(-c3ccc(C(=O)NC[C@@H]4C[C@@H](F)CN4)c(F)c3)n2n1 | 3.1 | > 50 | 540 | 
14 | CCCCNc1ccc2ncc(-c3ccc(C(=O)NC[C@@H]4C[C@@H](F)CN4)c(F)c3)n2n1 | 3.5 | > 50 | 600 | 
15 | CCCCCNc1ccc2ncc(-c3ccc(C(=O)NC[C@@H]4C[C@@H](F)CN4)c(F)c3)n2n1 | 4 | > 50 | 93 | 
16 | O=C(NC[C@@H]1C[C@@H](F)CN1)c1ccc(-c2cnc3ccc(NC4CCC4)nn23)cc1F | 3.3 | > 50 | 1400 | MRT [5]: 5.1 h; Vd/F [6]: 1.7 L/kg; Tmax [7]: 1 h; Cmax [8]: 750 ng/mL; Papp at 1 h, 10 µM [3]: 7 ×10⁻⁶ cm/s; Tmax [9]: 2.8 h; AUC(0-t) at 24 h [10]: 1860 ng·h/mL; MRT [11]: 2 h; Vd/F [12]: 32 L/kg; Cmax [13]: 16000 ng/mL; AUC(0-t) at 24 h [14]: 95300 ng·h/mL
17 | O=C(NC[C@@H]1C[C@@H](F)CN1)c1ccc(-c2cnc3ccc(NC4CCCC4)nn23)cc1F | 3.6 | > 50 | 660 | 
18 | CSCCNc1ccc2ncc(-c3ccc(C(=O)NC[C@@H]4C[C@@H](F)CN4)c(F)c3)n2n1 | 2.8 | > 50 |  | 
19 | CSCCCNc1ccc2ncc(-c3ccc(C(=O)NC[C@@H]4C[C@@H](F)CN4)c(F)c3)n2n1 | 3 | 40 | 150 | 
20 | O=C(NC[C@@H]1C[C@@H](F)CN1)c1ccc(-c2cnc3ccc(NCCCF)nn23)cc1F | 2.5 | 33 | 480 | 
21 | O=C(NC[C@@H]1C[C@@H](F)CN1)c1ccc(-c2cnc3ccc(NCCCCF)nn23)cc1F | 2.8 | > 50 | 420 | 
22 | O=C(NC[C@@H]1C[C@@H](F)CN1)c1ccc(-c2cnc3ccc(NCCCCCF)nn23)cc1F | 3.3 | 37 | 110 | 
